Source: ChEMBL document CHEMBL1250419, “An integrative in silico methodology for the identification of modulators of macrophage migration inhibitory factor (MIF) tautomerase activity” (Bioorg Med Chem, 2010)

What was measured:
[1] = biological target: T1, Macrophage migration inhibitory factor (Homo sapiens, UniProt P14174); experiment: Inhibition of human MIF tautomerase activity
T1 sequence (P14174 whole entry): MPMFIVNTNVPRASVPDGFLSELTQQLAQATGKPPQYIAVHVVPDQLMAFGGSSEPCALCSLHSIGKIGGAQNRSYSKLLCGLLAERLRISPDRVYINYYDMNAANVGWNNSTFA
Outline: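 Wild-type human MIF (500 nM final) preincubated with compound for 2 h at room temperature over 24 nM–50 μM or 98–200 μM. Buffer: 50 mM potassium phosphate, 0.5 mM EDTA, pH 6, no detergent. Reaction started with 533 μM freshly made D-dopachrome methyl ester; end-point absorbance at 475 nm after 2 min. Triplicate runs; IC50 by nonlinear regression.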

[2] = biological target: T1, Macrophage migration inhibitory factor; experiment: Inhibition of human MIF tautomerase activity in presence of Triton X-100 as detergent
Outline: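 Counter-screen for aggregation-based inhibition, with 0.1% v/v Triton X-100 in both buffer and enzyme stock. Wild-type human MIF (500 nM) preincubated with compound for 2 h at room temperature in 50 mM potassium phosphate, 0.5 mM EDTA, pH 6. 533 μM D-dopachrome methyl ester added; 475 nm end-point read at 2 min. IC50 by nonlinear regression.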

[3] = biological target: T2, Macrophage migration inhibitory factor (Homo sapiens) (UniProt P14174); experiment: Inhibition of human MIF tautomerase activity at 200 uM
T2 sequence (whole entry): T1 sequence (P14174 whole entry)
Outline: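 Wild-type human MIF (500 nM) preincubated with compound at 200 μM for 2 h at room temperature in 50 mM potassium phosphate, 0.5 mM EDTA, pH 6. Reaction started with 533 μM fresh D-dopachrome methyl ester. Percent inhibition taken from absorbance at 475 nm 2 min after substrate addition.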

Row | SMILES | IC50 [1] [µM] | IC50 [2] [µM] | inhibition [3] [%]
1 | O=Nc1c(-c2ccccc2)cc2ccccn12 | 121 | – | –
2 | O=[N+]([O-])c1cc(S(=O)(=O)C(F)(F)F)ccc1Sc1nnc(S)s1 | 9.5 | – | –
3 | COC(=O)CSc1nnc(-c2cccs2)n1C | 18.6 | 28.4 | –
4 | S=C(Nc1ccccn1)Nc1ccccc1Cl | 1.04 | 1.01 | –
5 | Cc1ccc(C(=O)/C=C/Nc2ccc(F)cc2F)o1 | 57.5 | – | –
6 | O=[N+]([O-])c1ccc(NCc2ccco2)c2nonc12 | 60.4 | – | –
7 | CC(=O)c1cc2ccc(O)cc2oc1=O | 45.2 | 103 | –
8 | O=C(Oc1ccc(-c2ccccc2)nn1)c1cccs1 | 0.05 | 0.05 | –
9 | CCCCOC(=O)Sc1nc2ccccc2o1 | 0.08 | 0.15 | –
10 | O=C(c1ccccc1)c1cc2ccc(O)cc2oc1=O | 64.2 | – | –

Now from value to compound:

Row | IC50 [1] [µM] | IC50 [2] [µM] | inhibition [3] [%] | SMILES
11 | 6.9 | 12.2 | – | COc1ccccc1C(=O)n1nnc2ccccc21
12 | 62.1 | 110 | – | CCOC(=O)/C(C#N)=C/c1ccc(O)cc1O
13 | 2.8 | 4.2 | – | O=C(NOC(=O)c1ccccc1Br)c1ccc(Cl)cc1
14 | – | – | 69 | c1ccc(NCn2nnc3ccccc32)nc1
15 | 0.3 | 0.42 | – | S=C(Nc1ccccc1)Nc1nncs1
